Most compounds without a hit are left out; they make up all but 3.1% or so of the library.
MBD2 DNA inh = MBD2-methylated oligo binding inhibition. Q9UBB5. TR-FRET, MBD2 binding to methylated oligonucleotide. inhibition, % at 4.4 µM. hit rate 0.31% among 370,000. AID 686964; in the data active means inhibition above about 13%
CSN deneddyl inh = CSN deneddylation inhibition | AID 651999 | hit rate 0.38% among 360,000 | Q92905 | inhibition, % at 12.5 µM | Purified CSN, SCF-Nedd8-OG deneddylation, fluorescence polarization;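 active means pattern-corrected inhibition above about 35%, with an unprinted fluorescence ratio check between 0.5 and 1.5, limit read from the data, passing the limit was not always enough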;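 further: 0% = enzyme with substrate and 100% = substrate without enzyme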
Target sequence (Q92905 whole entry, looked up, one chain of several): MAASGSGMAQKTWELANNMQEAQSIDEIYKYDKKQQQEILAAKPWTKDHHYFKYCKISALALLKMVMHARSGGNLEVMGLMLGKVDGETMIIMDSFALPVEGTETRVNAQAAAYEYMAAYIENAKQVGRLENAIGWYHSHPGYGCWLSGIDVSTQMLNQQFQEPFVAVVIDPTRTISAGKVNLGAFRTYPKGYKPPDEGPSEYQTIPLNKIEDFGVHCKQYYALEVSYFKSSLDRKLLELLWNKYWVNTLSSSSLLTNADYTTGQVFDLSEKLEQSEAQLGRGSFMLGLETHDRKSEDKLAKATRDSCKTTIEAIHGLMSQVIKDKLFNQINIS
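Assay system: purified human Csn5 enzyme expressed in HEK293T cells; measure: % inhibition; also added: SCFSkp2-Nedd8OG substrate at 10 nM final; technique: fluorescence polarization; times: reaction 90 min, room temperature; medium: Tris buffer pH 7.5, NaCl, DTT, Tween-20, trehalose, ovalbumin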
LEDGF integ inh = blocks HIV-1 LEDGF/p75-dependent DNA integration; AID 743269; inhibition, % at 3.7 µM; TR-FRET IN-LEDGF/p75 DNA integration, Eu/Cy5; hit rate 0.64% among 370,000;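 active means inhibition above the screen-wide mean plus 3 SD, cut at about 13% in these data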;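 further: signal is the Cy5 over europium emission ratio at 671 and 618 nm; 0% = plate median of compound wells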
UHRF1 MBD2 ctr = blocks human UHRF1 binding to methylated DNA; AID 687016; Q96T88; inhibition, % at 4.4 µM; hit rate 0.75% among 370,000; UHRF1 binding to methylated oligo, TR-FRET; in the data active means inhibition above about 21%;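 further: UHRF1 SRA domain binding a hemimethylated CpG hairpin DNA probe; 0% = median of test compound wells and 100% = reference inhibitor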
ATG4B inh = inhibitors of human ATG4B cysteine protease | Q9Y4P1 | AID 504462 | hit rate 0.51% among 340,000 | ATG4B cleavage of LC3-PLA2, NBD-HPC fluorescence, 1 h | inhibition, % at 8.33 µM; in the data active means inhibition above about 40%
rCAG binder = binds r(CAG) RNA repeats. r(CAG) RNA repeat, TO-PRO-1 dye displacement fluorescence. inhibition, % at 3 µM. hit rate 1.3% among 370,000. AID 651821;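 active means inhibition above the plate cutoff, the mean of all test compounds on that plate plus 3 SD, cut at about 35% in these data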;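 further: 0% = DMSO alone and 100% = 100 µM mitoxantrone as full dye displacement; higher means more dye released from RNA so lower well fluorescence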
Numbers without * were called inactive; nt = no result given.

SMILES	MBD2 DNA inh	CSN deneddyl inh	LEDGF integ inh	UHRF1 MBD2 ctr	ATG4B inh	rCAG binder
COc1ccc(CN2C/C(=C/c3ccc(C)cc3)N3C(=O)C[C@@H](c4ccccc4)N=C23)c(OC)c1	5.3	nt	-0.4	-5.9	nt	7.8
Cc1ccc(-c2nc3c(Cl)cc(C(F)(F)F)cn3c2Cc2ccccc2C(F)(F)F)cc1	3.2	-0.8	3.5	4.9	nt	35.3*
COC(=O)c1cc(-c2ccc(C(C)(C)C)cc2)c(=O)n2c1CCC2	-3.9	nt	3.5	-0.3	nt	-0.7
CCCC[C@H]1C2CC(OC(=O)Nc3cccc(F)c3)C(C2)[C@H]2CCCCN21 (stereo partly specified)	-3.0	nt	3.0	-0.7	nt	-1.9
Clc1ccc(-c2nc3ccccn3c2CN2CCCCC2)cc1	2.0	-3.6	5.4	8.7	-2.8	-5.6
CC(C)CCn1c(COc2ccccc2)n[nH]c1=S	0.3	-1.3	-2.2	21.4*	-7.6	-2.6
CCn1nc(C)c(NC(=O)c2ccc(Cl)cc2)c1C	12.6	0.3	4.9	27.3*	-3.2	-0.9
CCn1c(SCC(=O)c2ccc(-c3ccccc3)cc2)nnc1-c1ccc(C(C)(C)C)cc1	-2.9	nt	0.5	4.0	nt	9.2
O=C(Cn1cc(COc2ccc(Br)cc2)nn1)c1ccc(O)cc1	4.8	3.7	-2.8	9.1	-1.8	3.5
COC(=O)[C@@H]1N=C(c2ccc(OC)cc2)O[C@]12C(=O)N(Cc1cn(-c3ccccc3)nn1)c1cccc(Cl)c12	13.0	nt	0.1	17.7	nt	10.7
CCN(CC)c1ccc(C2C(C(=O)Nc3ccccn3)=C(C)NC3=C2C(=O)CC(C)(C)C3)cc1 (stereo unspecified)	-1.4	-0.6	-0.9	-4.0	1.8	-5.0
CCN(c1ccccc1)S(=O)(=O)c1cccc(C(=O)NCC(c2ccc(F)cc2)N2CCOCC2)c1 (stereo unspecified)	-1.4	-4.2	-1.8	42.8*	-5.3	-12.1
CCc1nc(N[C@@H](Cc2c[nH]c3ccccc23)C(=O)O)c2oc3ccccc3c2n1	2.6	-3.4	-0.5	-0.8	-2.3	36.5*
CC(C)CC(=O)NC(=S)Nc1ccccc1C(F)(F)F	1.4	-13.4	-1.6	2.7	-3.2	-4.3
COc1cc(C2Nc3cccc4cccc(c34)N2)cc(OC)c1O	2.9	-2.3	-1.5	4.0	-54.4	36.0*
Cc1ccc(Cc2c(-c3ccc(Cl)cc3)nc3ccc(Br)cn23)cc1	8.2	5.5	5.9	21.5*	nt	23.0
CCN(C(=S)Nc1ccc(C(C)=O)cc1)C1CCCCC1	-2.2	48.2*	0.6	-2.2	-10.4	1.2
CC(C)CNc1cccc2c1S(=O)(=O)N(Cc1cn(Cc3cccc(C(F)(F)F)c3)nn1)Cc1ccccc1O2	5.3	nt	0.9	11.1	nt	7.8
CCOC(=O)c1cccc(NC(=O)CN(C)S(=O)(=O)c2ccc(Cl)s2)c1	-2.2	nt	-2.0	-0.5	nt	1.6
CC(Cc1c[nH]c2ccccc12)C(=O)O (stereo unspecified)	11.8	14.3	2.6	23.0*	-2.2	1.3
C=CCNCc1ccc(OC)cc1OC	3.6	nt	-5.3	-0.1	nt	2.0
Cc1cc(C)cc(NC(=S)Nc2cccc3cnccc23)c1	-0.1	37.1*	-1.4	2.0	-2.0	8.5
Cc1ccc2cc(CN(C)S(C)(=O)=O)c(=O)[nH]c2c1	-2.3	-6.6	4.3	35.2*	-0.7	4.2
CCOc1ccc(CCNC(=O)C2CCCCC2)cc1OCC	5.1	nt	1.6	0.1	nt	nt
O=C(O)CN1C(=O)/C(=C\C(Br)=C\c2ccccc2)SC1=S	3.4	33.5	2.6	1.8	20.0	49.7*
SMILES	MBD2 DNA inh	CSN deneddyl inh	LEDGF integ inh	UHRF1 MBD2 ctr	ATG4B inh	rCAG binder
COc1ccc(C(=O)Cn2nnc(-c3ccccc3-n3cnnn3)n2)cc1	-0.3	2.5	0.0	34.3*	-10.3	-3.4
Cc1c(NC(=O)/C=C/c2cn(-c3ccccc3)nc2-c2ccc(F)cc2)c(=O)n(-c2ccccc2)n1C	-3.5	0.3	3.5	47.2*	-11.4	5.2
COc1cccc(NC(=O)CSCc2cc(=O)n3ccsc3n2)c1	nt	-1.2	nt	nt	5.5	nt
N/C(Cc1ccc(Cl)cc1Cl)=N\OC(=O)c1cccs1	5.8	-6.2	0.4	8.3	10.3	-3.6
N#CC1=C(SCC(=O)NC2CC2)NC(=O)C(C#N)C12CCCCC2 (stereo unspecified)	-1.2	-2.5	-3.8	-2.3	1.2	1.9
C=CCn1c(=O)c(C(=O)Nc2ccccc2S(N)(=O)=O)c(O)c2ccccc21	6.3	93.2*	-3.0	5.2	3.5	15.7
CCOC(=O)c1ccc(NC(=O)COc2ccc(CNCCO)cc2OCC)cc1	3.8	5.8	-9.7	101.7*	-6.6	-2.3
O=C(COc1ccc(OCc2ccccc2)cc1)NN=C1CCCC1	12.8	0.8	5.0	33.6*	5.8	7.3
CCCCc1c(-c2ccccc2OC)ncn1Cc1ccccc1	2.3	nt	2.2	0.8	nt	-1.6
Cc1ccc(-n2c(COc3ccccc3)nnc2SCC(=O)Nc2ccc3c(c2)OCO3)cc1	-1.3	nt	1.1	-0.8	nt	2.7
CCN(c1ccccc1)S(=O)(=O)c1ccc(OC)c(OC)c1	nt	-0.6	nt	nt	-10.0	nt
O=C(C1CC12CCCC2)N1CCC(CO)(Cc2ccccc2Cl)CC1 (stereo unspecified)	3.7	8.8	-4.2	45.0*	14.3	-4.0
COc1ccc(C(=O)N/N=C/c2sc(N3CCOCC3)nc2-c2ccccc2)cc1OC	-3.9	-7.7	-1.1	-1.2	-7.5	-0.2
CCSc1nnc(CNc2ccc(C)cc2)n1C	10.6	3.7	-0.4	23.6*	-10.0	-4.6
Cc1ccc(/C=N\NC(=O)CN2CCN(S(=O)(=O)c3ccc(Br)cc3)CC2)s1	0.7	nt	-3.2	1.8	nt	1.1
O=C(Nc1nc2ncccn2c1-c1ccccc1)C1CC1	-4.0	nt	-4.2	-0.5	nt	1.7
CCn1c(C(=O)O)c(CC(=O)Nc2cccc(C(F)(F)F)c2)c2ccccc21	-2.1	-3.7	2.0	2.5	3.5	34.7*
Cc1ccc(S(=O)(=O)N2[C@@H](c3cccc(Cl)c3)C(C(=O)O)=CC[C@H]2c2ccc(Cl)cc2)cc1	-0.5	-0.8	0.5	2.6	11.4	10.3
CN(C)c1ccc(N=Nc2ccc(C(=O)O)cc2)cc1	-0.4	24.1	2.5	29.4*	5.7	4.9
O=C(O)Cc1sc(-c2ccccc2Cl)nc1-c1ccccc1	0.5	8.5	0.3	3.2	-0.7	16.7
Nn1c(SCC(=O)NC2CCCCC2)nnc1-c1cc(-c2ccc(F)cc2)n[nH]1	-2.0	nt	-0.3	-1.6	nt	2.3

Screening data as filed in PubChem BioAssay.
